In the array DNA melting data of Ke et al. (doi:10.1101/2024.01.08.574731) one finds folding enthalpy and Tm data, which are given here for 55 sequences.

Series [1] is described as follows: folding enthalpy; higher = less favourable; fluorescence melt of hairpins on a sequencing array, two-state fit. The conditions noted are these: sodium 0.088 M. The procedure, abridged: (§1)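 To match UV melts, fitted temperatures were raised by 9.35 °C. These fits were bootstrapped two-state models that gave melting temperature and folding enthalpy, combined by inverse variance over four replicates. The input was normalised Cy3 fluorescence of library hairpins with annealed Cy3 and quencher oligos on a sequenced MiSeq flow cell, imaged in 50 mM Na-HEPES pH 8.0, 25 mM NaCl in 2.5 °C steps up to 60 °C.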

Series [2] can be described thus: melting temperature; fluorescence melt of hairpins on a sequencing array, two-state fit, raised by 9.35 °C to match UV melts. Particulars: sodium 0.088 M. In a few lines:
as §1

In the case of GAAACCCGAAAGGGTTC (((.(((....)))))), the folding enthalpy in series [1] is -10.2 kcal/mol. In series [2], the Tm worked out at 51.5 °C.

Take GTCGATGGAAACGTCGAC (((((.(....).))))): in series [1], the folding enthalpy was -37.6 kcal/mol. Also, in series [2], the Tm worked out at 54.8 °C.

Consider GGTTAGGGAAACCTAATC (.(((((....))))).), for which, in series [1], the folding enthalpy is -27.7 kcal/mol. Also, in series [2], the Tm came out at 37.9 °C.

As to GTAAACGAAAGTTGTAC ((((((....))).))), the folding enthalpy in series [1] was -13.7 kcal/mol. Further, the Tm in series [2] came out at 31.2 °C.

For the sequence GCAGAGGGAAACCTCTGC (((((((....))))))), in series [1], the folding enthalpy is -46.2 kcal/mol. The Tm in series [2] turned out to be 67.9 °C.

GGACACGAAAGTGATTCC ((((((....)))..))): in series [1], the folding enthalpy is -14.7 kcal/mol. Further, the Tm in series [2] is 31.7 °C.

For the sequence CGGAGCGGAAACGCACCG (((.(((....))).))), in series [1], the folding enthalpy is -35 kcal/mol. In series [2], the Tm was determined as 58.7 °C.

With GCAAACGAAAGTTCATGC ((((((....)))..))), the folding enthalpy in series [1] was -11.2 kcal/mol. In addition, the Tm in series [2] worked out at 26 °C.

On to GATCCGTCACGGATC ((((((...)))))), for which the folding enthalpy in series [1] was -34.7 kcal/mol. The Tm in series [2] turned out to be 60.6 °C.

As for GTGTGTGGAAACATACGC (.((.((....)).)).), the folding enthalpy in series [1] is -29.4 kcal/mol. Moreover, the Tm in series [2] came to 47 °C.

GACTCAACGAAAGTTGTC (((..(((....)))))): the folding enthalpy in series [1] was -10.2 kcal/mol. The Tm in series [2] was found to be 29.9 °C.

As to GCACAAGGAAACTTGTGC (((((((....))))))), the folding enthalpy in series [1] is -33.7 kcal/mol. Further, the Tm in series [2] is 67.4 °C.

Consider GCTAGGACGAAAGTCAGC (((..(((....)))))), for which the folding enthalpy in series [1] is -16.6 kcal/mol. Moreover, the Tm in series [2] turned out to be 42.7 °C.

Take GATCCACTCATGGATC ((((((....)))))): the folding enthalpy in series [1] is -41.5 kcal/mol. Also, the Tm in series [2] came out at 52.5 °C.

In the case of GAAGTGGAAACACTTC ((((((....)))))), the folding enthalpy in series [1] is -33.7 kcal/mol. Besides, in series [2], the Tm was determined as 54 °C.

For GTCTTTGAAAAAAGAC ((((((....)))))), the folding enthalpy in series [1] was -31.1 kcal/mol. In addition, the Tm in series [2] was 48 °C.

Turning to GGAATACGAAAGTACTCC (((.(((....))).))), in series [1], the folding enthalpy is -27.4 kcal/mol. Moreover, in series [2], the Tm worked out at 39.5 °C.

With GTCGTCGAAAGACCGAC ((((((....))).))), the folding enthalpy in series [1] was -23.5 kcal/mol. In addition, the Tm in series [2] was 50.7 °C.

In the case of GTCAACCGAAAGGTGGAC (((.(((....))).))), in series [1], the folding enthalpy was -30.5 kcal/mol. Further, in series [2], the Tm was determined as 56.2 °C.

Consider GGATCTGGAAACAGACCC ((.((((....)))).)), for which the folding enthalpy in series [1] is -32.2 kcal/mol. Further, the Tm in series [2] was found to be 42 °C.

Regarding GATCTTTCCAAGATC ((((((...)))))), the folding enthalpy in series [1] is -37.1 kcal/mol. The Tm in series [2] was determined as 47.7 °C.

As for GCGAAGCATCGC ((((....)))), the folding enthalpy in series [1] was -8.14 kcal/mol. Moreover, the Tm in series [2] worked out at 59.5 °C.

Turning to GCGGCCGAAAGGCATCGC ((((((....)))..))), the folding enthalpy in series [1] is -23 kcal/mol. For the same sequence, the Tm in series [2] stood at 53.1 °C.

As for GCGCAGCGAAAGCTATGC ((..(((....)))..)), the folding enthalpy in series [1] is -7.11 kcal/mol. The Tm in series [2] worked out at 39.3 °C.

For the sequence GGTCGCGAAAGCGTAACC ((((((....)))..))), in series [1], the folding enthalpy is -15 kcal/mol. Further, the Tm in series [2] was found to be 47.2 °C.

With GATGAGGGAAACCTCGTC ((.((((....)))).)), in series [1], the folding enthalpy is -22.3 kcal/mol. The Tm in series [2] is 47.9 °C.

For GCCTGCGAAAGCACGGC ((((((....))).))), the folding enthalpy in series [1] was -29.7 kcal/mol. The Tm in series [2] came out at 63.2 °C.

GATCTCCCAGGAGATC ((((((....)))))): the folding enthalpy in series [1] is -36.4 kcal/mol. In addition, the Tm in series [2] stood at 56.8 °C.

Take GATCACACAGGTGATC ((((((....)))))): the folding enthalpy in series [1] was -44.3 kcal/mol. Also, the Tm in series [2] came out at 54.5 °C.

Consider GATCGATTTCTCGATC ((((((....)))))), for which the folding enthalpy in series [1] is -36.4 kcal/mol. Also, the Tm in series [2] was determined as 52.5 °C.

Consider GGTCGCGAAAGCGTGACC ((((((....)))..))), for which, in series [1], the folding enthalpy was -18.2 kcal/mol. In addition, the Tm in series [2] came to 53.1 °C.

Regarding GACGGGCGAAAGCCAGTC (((.(((....))).))), the folding enthalpy in series [1] is -21.7 kcal/mol. Also, in series [2], the Tm is 67.9 °C.

Turning to GATCCCCGTCGGGATC ((((((....)))))), in series [1], the folding enthalpy was -32.4 kcal/mol. For the same sequence, the Tm in series [2] is 62.8 °C.

GCAGAGCGAAAGCTCAGC ((.((((....)))).)): in series [1], the folding enthalpy is -20.4 kcal/mol. Also, in series [2], the Tm is 64.8 °C.

Turning to GAATCCGAAAGGAATTC ((((((....))).))), the folding enthalpy in series [1] was -23.6 kcal/mol. Besides, in series [2], the Tm was 39.7 °C.

As to GTAGCGGGAAACCGCCAC ((.((((....)))).)), the folding enthalpy in series [1] was -11.7 kcal/mol. Moreover, the Tm in series [2] amounted to 38.7 °C.

Turning to CGTGTCGGAAACGAAACG (((.(((....))).))), in series [1], the folding enthalpy is -35.6 kcal/mol. For the same sequence, in series [2], the Tm was determined as 47.1 °C.

On to GAATGAGGAAACTCATTC (((((((....))))))), for which the folding enthalpy in series [1] was -37.3 kcal/mol. Besides, the Tm in series [2] was 52.8 °C.

Regarding GAGATTGAAAAATCTC ((((((....)))))), in series [1], the folding enthalpy was -33.8 kcal/mol. Besides, the Tm in series [2] came out at 47.9 °C.

With GCGGATCGAAAGATTCGC (((.(((....))).))), the folding enthalpy in series [1] is -45.9 kcal/mol. The Tm in series [2] amounted to 60.8 °C.

Turning to GCTAATGGAAACATCAGC (((.(((....))).))), in series [1], the folding enthalpy is -22.2 kcal/mol. Also, the Tm in series [2] was 32.5 °C.

With GCTCTGGGAAACCAAAGC (((.(((....))).))), the folding enthalpy in series [1] was -23.7 kcal/mol. Moreover, the Tm in series [2] amounted to 35.5 °C.

On to GGGGCAGGAAACTACCCC ((((.((....)).)))), for which, in series [1], the folding enthalpy was -29.4 kcal/mol. The Tm in series [2] came out at 49 °C.

Regarding GCCTAGGGAAACCCAGGC ((((.((....)).)))), the folding enthalpy in series [1] is -31.6 kcal/mol. In series [2], the Tm came out at 50.6 °C.

As to GATCGGCGAAAGCCATC (((.(((....)))))), the folding enthalpy in series [1] is -11 kcal/mol. For the same sequence, the Tm in series [2] was 35.7 °C.

Consider GTCGATGAAAATCGAC ((((((....)))))), for which the folding enthalpy in series [1] was -39.4 kcal/mol. Also, in series [2], the Tm was determined as 61.3 °C.

Regarding GAGTGACGAAAGTCGCTC (((.(((....))).))), the folding enthalpy in series [1] is -38.9 kcal/mol. The Tm in series [2] amounted to 64.8 °C.

Regarding GATCTTGAATAAGATC ((((((....)))))), the folding enthalpy in series [1] was -31.9 kcal/mol. Moreover, in series [2], the Tm is 49.3 °C.

Consider GTAGGGTCGAAAGACTAC (((..(((....)))))), for which the folding enthalpy in series [1] was -12.2 kcal/mol. Further, the Tm in series [2] was found to be 32.5 °C.

With GCCAGCGAAAGCTACGGC ((((((....)))..))), the folding enthalpy in series [1] was -19.9 kcal/mol. Also, the Tm in series [2] was 49.8 °C.

For the sequence GATCGTTTGCACGATC ((((((....)))))), in series [1], the folding enthalpy was -27 kcal/mol. The Tm in series [2] was determined as 54.7 °C.

Consider GAGTCTACGAAAGTACTC (((..(((....)))))), for which the folding enthalpy in series [1] was -15 kcal/mol. Also, the Tm in series [2] is 27.2 °C.

With GTAGCTGCGAAAGCATAC (((..(((....)))))), the folding enthalpy in series [1] was -10.1 kcal/mol. Also, the Tm in series [2] came out at 31.3 °C.

As for GATACGCGAAAGCGGATC (((.(((....))).))), the folding enthalpy in series [1] is -29.3 kcal/mol. For the same sequence, in series [2], the Tm amounted to 66 °C.

On to GATCGTATTGACGATC ((((((....)))))), for which the folding enthalpy in series [1] is -22.8 kcal/mol. Further, the Tm in series [2] was determined as 55 °C.
